Data: ChEMBL document CHEMBL1123589, “Phenylpiperazine-based radiopharmaceuticals for brain imaging. 3. Synthesis and evaluation of radioiodinated 1-alkyl-4-phenylpiperazines” (J Med Chem, 1987)

Columns and labels:
Conditions in all cases: in vivo
[1] = system: Rattus norvegicus; assay: The biodistribution of the [125I]-labeled compound in rats after intravenous injection was evaluated in adrenal at 0.25 hrs; value ranges from 0.58-0.61 (ID.kg/g); type: ADME, organism-based
Summary of the method: (§1)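 Male Sprague-Dawley rats (250–300 g) under ether anesthesia were given an iv injection of no-carrier-added 125I-labelled agent (10–15 μCi in 0.1 mL saline). The agent was iodinated with chloramine-T in acetate buffer and purified by C-18 HPLC. Groups of N = 3 were killed at 0.25, 1 and 4 h. Blood and tissues were weighed and γ-counted. Values are % ID·kg/g, mean (range).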

[2] = system: Rattus norvegicus; assay: The biodistribution of the [125I]-labeled compound in rats after intravenous injection was evaluated in adrenal at 1.00 hrs; value ranges from 0.83-0.85 (ID.kg/g); type: ADME, organism-based; summary of the method: as §1
[3] = system: Rattus norvegicus; assay: The biodistribution of the [125I]-labeled compound in rats after intravenous injection was evaluated in adrenal at 4.00 hrs; value ranges from 0.90-0.97 (ID.kg/g); type: ADME, organism-based; summary of the method: as §1
[4] = system: Rattus norvegicus; assay: The biodistribution of the [125I]-labeled compound in rats after intravenous injection was evaluated in blood at 0.25 hrs (ID.kg/g); type: ADME, organism-based; summary of the method: as §1
[5] = system: Rattus norvegicus; assay: The biodistribution of the [125I]-labeled compound in rats after intravenous injection was evaluated in blood at 1.00 hrs (ID.kg/g); type: ADME, organism-based; summary of the method: as §1
[6] = system: Rattus norvegicus; assay: The biodistribution of the [125I]-labeled compound in rats after intravenous injection was evaluated in blood at 4.00 hrs (ID.kg/g); type: ADME, organism-based; summary of the method: as §1
[7] = system: Rattus norvegicus; assay: The biodistribution of the [125I]-labeled compound in rats after intravenous injection was evaluated in brain at 0.25 hrs (ID.kg/g); type: ADME, organism-based; summary of the method: as §1
[8] = system: Rattus norvegicus; assay: The biodistribution of the [125I]-labeled compound in rats after intravenous injection was evaluated in heart at 0.25 hrs; value ranges from 0.11-0.15 (ID.kg/g); type: ADME, organism-based; summary of the method: as §1
[9] = system: Rattus norvegicus; assay: The biodistribution of the [125I]-labeled compound in rats after intravenous injection was evaluated in heart at 1.00 hrs (ID.kg/g); type: ADME, organism-based; summary of the method: as §1
[10] = system: Rattus norvegicus; assay: The biodistribution of the [125I]-labeled compound in rats after intravenous injection was evaluated in lung at 4.00 hrs; value ranges from 0.19-0.25 (ID.kg/g); type: ADME, organism-based
Summary of the method: (§2)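 Male Sprague-Dawley rats (250–300 g), under ether anesthesia, given 10–15 μCi of the NCA ¹²⁵I-labeled agent iv in 0.1 mL saline. Groups of N = 3 were killed at 0.25, 1 or 4 h. Blood and tissues were removed, weighed and counted in a γ-well scintillation counter. Values are mean % ID·kg/g (range).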

[11] = system: Rattus norvegicus; assay: The biodistribution of the [125I]-labeled compound in rats after intravenous injection was evaluated in muscle at 0.25 hrs (ID.kg/g); type: ADME, organism-based, Muscle tissue
Summary of the method: (§3)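 Male Sprague-Dawley rats (250–300 g) under ether anesthesia given iv 0.1 mL saline containing 10–15 μCi of NCA ¹²⁵I-labeled agent (chloramine-T iodination, HPLC-purified). Groups of 3 killed at 0.25, 1 and 4 h. Blood and tissues excised, weighed and γ-counted. Values are mean (range) of % injected dose × body mass (kg) per gram of tissue.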

[12] = system: Rattus norvegicus; assay: The biodistribution of the [125I]-labeled compound in rats after intravenous injection was evaluated in muscle at 4.00 hrs (ID.kg/g); type: ADME, organism-based, Muscle tissue; summary of the method: as §3
[13] = system: Rattus norvegicus; assay: The biodistribution of the [125I]-labeled compound in rats after intravenous injection was evaluated in thyroid at 0.25 hrs; value ranges from 1.12-1.29 (ID.kg/g); type: ADME, organism-based, Thyroid gland; summary of the method: as §3
[14] = system: Rattus norvegicus; assay: The biodistribution of the [125I]-labeled compound in rats after intravenous injection was evaluated in thyroid at 1.00 hrs; value ranges from 1.22-1.36 (ID.kg/g); type: ADME, organism-based, Thyroid gland; summary of the method: as §3
[15] = system: Rattus norvegicus; assay: The biodistribution of the [125I]-labeled compound in rats after intravenous injection was evaluated in brain at 4.00 hrs; value ranges from 0.17-0.21 (ID.kg/g); type: ADME, organism-based; summary of the method: as §1
[16] = system: Rattus norvegicus; assay: The biodistribution of the [125I]-labeled compound in rats after intravenous injection was evaluated in fat at 0.25 hr (ID. kg/g); type: ADME, organism-based, Adipose tissue; summary of the method: as §1
[17] = system: Rattus norvegicus; assay: The biodistribution of the [125I]-labeled compound in rats after intravenous injection was evaluated in fat at 1.00 hrs (ID.kg/g); type: ADME, organism-based, Adipose tissue; summary of the method: as §1
[18] = system: Rattus norvegicus; assay: The biodistribution of the [125I]-labeled compound in rats after intravenous injection was evaluated in brain at 1.00 hrs; value ranges from 0.23-0.32 (ID.kg/g); type: ADME, organism-based; summary of the method: as §1
[19] = system: Rattus norvegicus; assay: The biodistribution of the [125I]-labeled compound in rats after intravenous injection was evaluated in fat at 4.00 hrs (ID.kg/g); type: ADME, organism-based, Adipose tissue; summary of the method: as §1
[20] = system: Rattus norvegicus; assay: The biodistribution of the [125I]-labeled compound in rats after intravenous injection was evaluated in kidney at 4.00 hrs; value ranges from 0.18-0.23 (ID.kg/g); type: ADME, organism-based; summary of the method: as §2
[21] = system: Rattus norvegicus; assay: The biodistribution of the [125I]-labeled compound in rats after intravenous injection was evaluated in liver at 0.25 hr; value ranges from 0.19-0.27 (ID.kg/g); type: ADME, organism-based; summary of the method: as §2
[22] = system: Rattus norvegicus; assay: The biodistribution of the [125I]-labeled compound in rats after intravenous injection was evaluated in liver at 4.00 hrs; value ranges from 0.42-0.55 (ID.kg/g); type: ADME, organism-based; summary of the method: as §2
[23] = system: Rattus norvegicus; assay: The biodistribution of the [125I]-labeled compound in rats after intravenous injection was evaluated in lung at 0.25 hrs; value ranges from 0.55-0.57 (ID.kg/g); type: ADME, organism-based; summary of the method: as §2
[24] = system: Rattus norvegicus; assay: The biodistribution of the [125I]-labeled compound in rats after intravenous injection was evaluated in lung at 1.00 hrs; value ranges from 0.33-0.37 (ID.kg/g); type: ADME, organism-based; summary of the method: as §2
[25] = system: Rattus norvegicus; assay: The biodistribution of the [125I]-labeled compound in rats after intravenous injection was evaluated in liver at 1.00 hrs; value ranges from 0.34-0.44 (ID.kg/g); type: ADME, organism-based; summary of the method: as §2
[26] = system: Rattus norvegicus; assay: The biodistribution of the [125I]-labeled compound in rats after intravenous injection was evaluated in kidney at 0.25 hr; value ranges from 0.37-0.45 (ID.kg/g); type: ADME, organism-based; summary of the method: as §2
[27] = system: Rattus norvegicus; assay: The biodistribution of the [125I]-labeled compound in rats after intravenous injection was evaluated in kidney at 1.00 hrs; value ranges from 0.29-0.35 (ID.kg/g); type: ADME, organism-based; summary of the method: as §2
[28] = system: Rattus norvegicus; assay: The biodistribution of the [125I]-labeled compound in rats after intravenous injection was evaluated in heart at 4.00 hrs; value ranges from 0.05-0.06 (ID.kg/g); type: ADME, organism-based; summary of the method: as §2
[29] = system: Rattus norvegicus; assay: The biodistribution of the [125I]-labeled compound in rats after intravenous injection was evaluated in thyroid at 4.00 hrs; value ranges from 3.21-5.02 (ID.kg/g); type: ADME, organism-based, Thyroid gland; summary of the method: as §3
[30] = system: Rattus norvegicus; assay: The biodistribution of the [125I]-labeled compound in rats after intravenous injection was evaluated in muscle at 1.00 hrs (ID.kg/g); type: ADME, organism-based, Muscle tissue; summary of the method: as §3

## CC(C)CN1CCN(c2ccc(I)cc2)CC1
[1]
  Biodistribution: 0.61%
[2]
  Biodistribution: 0.85%
[3]
  Biodistribution: 0.97%
[4]
  Biodistribution: 0.01 % ID·kg/g
[5]
  Biodistribution: 0.01 % ID·kg/g
[6]
  Biodistribution: 0.01 % ID·kg/g
[7]
  Biodistribution: 0.25%
[8]
  Biodistribution: 0.15%
[9]
  Biodistribution: 0.09%
[10]
  Biodistribution: 0.25%
[11]
  Biodistribution: 0.03 % ID·kg/g
[12]
  Biodistribution: 0.03 %ID·kg/g
[13]
  Biodistribution: 1.29%
[14]
  Biodistribution: 1.36%
[15]
  Biodistribution: 0.21%
[16]
  Biodistribution: 0.02 % ID·kg/g
[17]
  Biodistribution: 0.02 % ID·kg/g
[18]
  Biodistribution: 0.32%
[19]
  Biodistribution: 0.04%
[20]
  Biodistribution: 0.23%
[21]
  Biodistribution: 0.27%
[22]
  Biodistribution: 0.55%
[23]
  Biodistribution: 0.57%
[24]
  Biodistribution: 0.37%
[25]
  Biodistribution: 0.44%
[26]
  Biodistribution: 0.45%
[27]
  Biodistribution: 0.35%
[28]
  Biodistribution: 0.07%
[29]
  Biodistribution: 5.02%
[30]
  Biodistribution: 0.02 %ID·kg/g
